GSK3 alpha inh: blocks human GSK-3 alpha kinase; P49840; ADP-Glo luminescence, 60 min; inhibition, % at 10 µM; actives 0.1% (n = 320,000);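 active = more than half of replicates show inhibition above 20%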;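 also: GST-tagged GSK-3 alpha with peptide substrate and 25 µM ATP; 0% = DMSO neutral wells and 100% = GW8510 positive control wells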
GSK3beta inhib: blocks human GSK3beta kinase activity. GST-GSK3beta kinase, ADP-Glo luminescence, 60 min; hits give low values. AID 2097. actives 0.038% (n = 300,000). activity score (negative = inhibition), % at 10 µM;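 active = more than half of replicate wells score below -50%, meaning over 50% inhibition versus plate controls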;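 also: 0% = median DMSO wells and -100% = median GW8510 positive control wells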
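test system = GST-tagged human GSK3beta kinase, cell-free | reagent = 25 µM ATP with peptide substrate | dosing = one dose of 10 µM per compound | schedule = 60 min reaction, RT | detection = luminescent ADP-Glo measurement of ADP formed | control set = DMSO neutral wells and GW8510 at 20 µM as positive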
STK33 inh: human STK33 kinase inhibition; purified STK33, MBP phosphorylation, ADP-Glo luminescence; inhibition, % at 10 µM; actives 0.073% (n = 320,000); AID 2661;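 active = inhibition at or above 25%, using the most active replicate where run in duplicate; inactive = inhibition below 25%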
CDK5 p35 inh: CDK5/p35 (human) kinase inhibition. Q00535+Q15078. Recombinant CDK5/p35, ADP-Glo luminescence, 60 min. inhibition, % at 10 µM. actives 0.01% (n = 330,000). AID 488839;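 active = highest replicate inhibition of at least 50% and at least 75% of replicates reaching 50%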;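 also: plate controls were DMSO neutral control for no effect and GW8510 at 10 µM for full effect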
Target sequence (Q00535 whole entry, looked up): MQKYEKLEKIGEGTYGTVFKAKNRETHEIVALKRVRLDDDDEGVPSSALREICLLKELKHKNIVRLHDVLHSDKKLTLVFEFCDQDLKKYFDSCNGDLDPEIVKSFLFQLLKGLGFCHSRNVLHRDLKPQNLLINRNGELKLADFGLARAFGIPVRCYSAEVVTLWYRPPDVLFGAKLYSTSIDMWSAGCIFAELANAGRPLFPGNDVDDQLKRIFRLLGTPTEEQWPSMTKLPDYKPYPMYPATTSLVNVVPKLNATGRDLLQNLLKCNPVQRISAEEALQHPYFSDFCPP
Target sequence (Q15078 whole entry, looked up): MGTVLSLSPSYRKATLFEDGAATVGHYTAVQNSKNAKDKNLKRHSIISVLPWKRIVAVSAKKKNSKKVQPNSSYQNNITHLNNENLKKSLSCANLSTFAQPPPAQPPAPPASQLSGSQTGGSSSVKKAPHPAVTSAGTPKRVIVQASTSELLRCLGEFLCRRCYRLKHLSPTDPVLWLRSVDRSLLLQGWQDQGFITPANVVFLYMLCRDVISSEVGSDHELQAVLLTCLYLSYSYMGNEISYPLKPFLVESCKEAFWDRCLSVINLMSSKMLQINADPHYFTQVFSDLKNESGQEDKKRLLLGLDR
Dyrk1A ADPGlo: inhibitors of rat Dyrk1A kinase. Q63470. actives 0.43% (n = 310,000). ADP-Glo luminescence, NFATc1 peptide. inhibition, % at 12.5 µM; in the data active = inhibition above about 50%;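 also: plate controls were vehicle with enzyme for no effect and no enzyme for full effect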
ADP-Glo artifact: interferes with ADP-Glo luciferase readout without Dyrk1A. shares compounds with Dyrk1A ADPGlo. ADP-Glo luciferase artifact assay, no Dyrk1A, luminescence. AC50, µM (titrated, usually from 12 µM), inactives show at the highest dose activity change, negative = inhibition. 1,300 tested, under 10 active;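 active = fitted half-maximal dose AC50 no more than ten times the top valid tested dose, with luminescence dropping as dose rises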
* = called active by the depositor; . = not tested or not shown; ! = not confirmed by another sample. Many of the other results were omitted from the sample, so hits are more common in it than they were.

SMILES	GSK3 alpha inh	GSK3beta inhib	STK33 inh	CDK5 p35 inh	Dyrk1A ADPGlo	ADP-Glo artifact
Cc1nc2cc3ccccc3cc2n1C	1	2	-2	-2	5	.
CN(C)/C=N/c1nc(-c2ccc3c(c2)OCO3)cs1	.	0	2	0	77*	6%
Cc1ccc(S(=O)(=O)N(C)C)cc1NC(=S)Nc1cccc2ccccc12	3	-1	-1	1	4	.
CCC(C)[C@H](NC(=O)[C@@H]1CSC2c3ccccc3C(=O)N21)C(=O)N1CCCCC1 (some centres undefined)	-9	2	0	2	1	.
Fc1ccc(NC(=S)Nc2cccc3cnccc23)cc1	12	-2	7	5	59*	9%
CC1(C)CC(=O)c2sc(NC(=O)C3CC3)nc2C1	-1	3	-1	-2	4	.
CC(=O)c1cccc(OCC(=O)NC2CCCCCC2)c1	.	.	.	-1	0	.
O=C(CSc1nnnn1-c1ccc(O)cc1)Nc1ccc(N2CCOCC2)c(Cl)c1	2	-6	0	0	51*	8%
COc1ccc(NC(=S)Nc2cccc3cnccc23)cc1	4	2	4	.	56*	7%
COC(=O)c1ccc2c(c1O)C(=O)c1ccccc1C2=O	2	1	2	2	7	.
COc1ccc2cc3cc(C(=O)NCCC(C)C)oc3nc2c1	-2	2	1	1	12	.
Cc1ccc([N+](=O)[O-])cc1N	-3	0	.	-4	-1	.
O=C(CNC(=O)[C@@H]1Cc2ccccc2CN1)NCc1ccco1	1	6	0	0	-2	.
COc1ccc(-c2cc(C(=O)Nc3ccc(C(N)=O)cc3)c3ccccc3n2)cc1	-3	-2	1	-1	0	.
COc1cc(-c2oc3cc(O)cc(O)c3c(=O)c2O[C@@H]2O[C@H](COC3O[C@@H](C)[C@H](O)[C@@H](O)[C@H]3O)[C@@H](O)[C@H](O)[C@H]2O)ccc1O (some centres undefined)	20	.	1	0	71*	7%
C=CC(C)(C)c1c2occc2c(O)c2ccc(=O)oc12	.	.	.	0	10	.
Oc1ccc(/C=N/n2c(COc3ccccc3)n[nH]c2=S)c(O)c1	9	-1	9	10	67*	10%
CCc1ccc(S(=O)(=O)/N=C2\C=C(Nc3cccc(C(=O)O)c3)C(=O)c3ccccc32)cc1	8	-5	1	3	42	.
CNC(=S)N/N=C/c1ccc(-c2cccc(C(=O)O)c2)o1	4	-4	1	0	62*	9%
Oc1c(Cl)c(Cl)c2ncccc2c1Cl	.	.	.	0	55*	9%
Nc1ccc(-c2ccc(C(=O)O)s2)cn1	6	-1	17	2	71*	7%
O=c1cc(-c2ccccc2Cl)oc2c([N+](=O)[O-])c(O)cc(O)c12	39	-53*	2	5	83*	12%
O=C(Nc1nc(-c2ccc3c(c2)OCO3)cs1)C1COc2ccccc2O1 (centres undefined)	-1	-2	0	-2	20	.
Cc1ccc(/C=c2\sc3n(c2=O)CN(c2ccc(Br)cc2)CN=3)o1	1	-7	0	0	62*	9%
O=S(=O)(NC1=NCCC1)c1ccc(F)cc1F	1	-1	-1	1	-4	.
SMILES	GSK3 alpha inh	GSK3beta inhib	STK33 inh	CDK5 p35 inh	Dyrk1A ADPGlo	ADP-Glo artifact
CCNC(=O)n1cc(-n2cncn2)c(-c2ccccc2)n1	-6	5	0	1	1	.
O=C1C2C(c3ccccc3)CC=CC2[C@H](c2ccoc2)N1Cc1ccccc1 (some centres undefined)	0	-1	-1	0	60*	11%
Cc1ccc(NC(=O)[C@H](C)NC(=O)C2CCN(C(=O)[C@@H](NC(=O)OC(C)(C)C)C(C)C)CC2)cc1	-1	0	0	2	-5	.
COc1ccc(-c2ccc(=O)n(Cc3cccc([N+](=O)[O-])c3)n2)cc1	-3	3	-2	-3	64*	7%
CN(C)C(CNC(=S)Nc1ccccc1Cl)c1cccnc1 (centres undefined)	.	1	0	0	-4	.
CN(C(=O)c1ccc(NC(=O)Cc2ccc(NC(=O)C3CCCN(S(=O)(=O)c4cccc([N+](=O)[O-])c4)C3)cc2)cc1)C1CCCC1 (centres undefined)	.	.	.	14	5	.
O=c1c2c(O)cc(O)cc2oc2c(O)ccc(O[C@H]3O[C@@H](CO)[C@H](O)[C@@H](O)[C@@H]3O)c12	7	.	21	1	73*	9%
COc1ccc2cc3cc(C(=O)NCC4CCCO4)oc3nc2c1 (centres undefined)	3	2	1	2	54*	10%
Cc1nnc(SCC(=O)Nc2c(Cl)cccc2Cl)n(N)c1=O	1	2	-1	-1	-3	.
O=C(CC(SCCO)c1ccc2c(c1)OCO2)c1ccco1 (centres undefined)	17	-1	2	2	84*	8%
O=C(CN1CCOCC1)Nc1nc2ccc([N+](=O)[O-])cc2s1	1	-1	7	2	81*	9%
OCC[C@@H]1C[C@H](O)[C@@H](O)[C@@]2(CCc3ccccc3CO2)O1	9	-4	5	2	52*	7%
COc1ccc(-n2nc(C)cc2Nc2ccccc2C(=O)O)cc1	-2	0	0	-1	66*	8%
O=C(N/N=C/c1cccc(O)c1)N/N=C/c1cccc(O)c1	19	-14	3	-1	54*	8%
O=C(NCCCO)c1cc2c(cn1)[nH]c1ccccc12	-3	-1	1	-3	3	.
CCN(CC)CCNC(=O)c1ccc(NC(=O)Cc2ccc(OC)c(S(=O)(=O)N3CCOCC3)c2)cc1	.	.	.	-6	1	.
COc1cc(/C=C/C(C)=NNc2ccccc2)ccc1O	.	.	.	1	.	.
Oc1ccc(/C=N/n2c(-c3ccccc3)n[nH]c2=S)cc1	6	-2	34*	7	55*	9%
Fc1cccc(NC(=S)NCc2ccccc2Cl)c1	0	1	0	-1	.	.
Cc1cc(C)c(CN2CCN(C(=O)Cn3ccc(N)nc3=O)CC2)c(C)c1	-1	.	0	0	50*	8%
CN=C1S/C(=C\c2ccc(O)c(OC)c2)C(=O)N1C	8	-3	7	.	.	.
Nc1ncnc2c1ncn2[C@@H]1O[C@H](CNCC#Cc2ccccc2)[C@@H](O)[C@H]1O	-2	.	2	1	6	.
O=c1oc(-c2ccc(O)c(O)c2)cc2cc(O)cc(O)c12	.	.	.	3	73*	7%
CCOCCCNC(=O)/C(C#N)=C/c1cc(Br)c(O)c(Br)c1	.	-11	.	8	55*	11%
